These results are taken from ChEMBL document CHEMBL1152449, “6-methyl-2,4-disubstituted pyridazin-3(2H)-ones: a novel class of small-molecule agonists for formyl peptide receptors” (J Med Chem, 2009).

Experiment [1] deals with T1, fMet-Leu-Phe receptor (Homo sapiens, UniProt P21462).
T1 sequence (P21462 whole entry): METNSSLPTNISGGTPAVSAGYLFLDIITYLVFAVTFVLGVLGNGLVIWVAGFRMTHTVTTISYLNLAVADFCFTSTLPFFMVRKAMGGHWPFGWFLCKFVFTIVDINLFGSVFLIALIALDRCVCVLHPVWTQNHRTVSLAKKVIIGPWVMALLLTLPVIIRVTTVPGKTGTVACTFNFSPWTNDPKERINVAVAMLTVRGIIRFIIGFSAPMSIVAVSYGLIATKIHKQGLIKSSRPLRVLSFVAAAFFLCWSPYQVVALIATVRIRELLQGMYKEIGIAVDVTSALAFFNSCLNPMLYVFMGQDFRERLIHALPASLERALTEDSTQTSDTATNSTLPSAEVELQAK
Nature of the experiment: Agonist activity at FPR1 expressed in human HL60 cells assessed as induction of intracellular calcium flux by FLIPR3 calcium assay. The experiment is classed as functional, cell-based, HL-60. The method, boiled down:
(§1)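 HL-60 cells stably transfected with the receptor, grown in RPMI with 10% heat-inactivated FCS, 10 mM HEPES, antibiotics and G418 (1 mg/mL). They were then washed, resuspended in HBSS+ (2 × 10^5 cells/well) and read on a FlexStation II.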

Experiment [2] addresses T2, N-formyl peptide receptor 2 (Homo sapiens, UniProt P25090).
T2 sequence (P25090 whole entry): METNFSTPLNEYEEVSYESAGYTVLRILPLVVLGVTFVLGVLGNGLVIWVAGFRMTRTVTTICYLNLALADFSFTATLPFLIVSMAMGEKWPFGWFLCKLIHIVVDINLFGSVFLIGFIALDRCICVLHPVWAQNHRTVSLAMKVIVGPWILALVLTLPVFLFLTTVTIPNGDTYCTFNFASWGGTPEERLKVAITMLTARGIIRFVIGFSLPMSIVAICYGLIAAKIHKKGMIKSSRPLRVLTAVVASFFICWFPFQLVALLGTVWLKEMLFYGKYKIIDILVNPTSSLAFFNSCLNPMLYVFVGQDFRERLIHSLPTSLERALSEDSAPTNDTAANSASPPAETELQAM
Nature of the experiment: Agonist activity at FPRL1 expressed in human HL60 cells assessed as induction of intracellular calcium flux by FLIPR3 calcium assay. In kind it is functional, cell-based. As to conditions: hl-60; call rule not given here. The procedure, abridged: as §1

Experiment [3] has as its target T3, N-formyl peptide receptor 3 (Homo sapiens, UniProt P25089).
T3 sequence (P25089 whole entry): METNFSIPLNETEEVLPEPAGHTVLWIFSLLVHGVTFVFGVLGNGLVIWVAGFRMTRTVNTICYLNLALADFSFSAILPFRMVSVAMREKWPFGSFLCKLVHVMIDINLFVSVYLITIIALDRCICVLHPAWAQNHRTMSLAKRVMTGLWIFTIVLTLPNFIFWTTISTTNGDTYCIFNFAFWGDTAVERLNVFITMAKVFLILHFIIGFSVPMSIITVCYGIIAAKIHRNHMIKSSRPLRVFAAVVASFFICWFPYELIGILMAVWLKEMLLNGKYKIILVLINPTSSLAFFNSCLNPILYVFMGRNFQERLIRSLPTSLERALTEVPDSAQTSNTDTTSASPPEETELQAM
The experiment is described as follows: Agonist activity at FPRL2 expressed in human HL60 cells assessed as induction of intracellular calcium flux by FLIPR3 calcium assay. The experiment is classed as functional, cell-based. The note with it: hl-60. The procedure, abridged:
as §1

Experiment [4] concerns the target T1, fMet-Leu-Phe receptor. Nature of the experiment: Agonist activity at FPR1 in human neutrophiles assessed as induction of intracellular calcium flux by FLIPR3 calcium assay. In kind it is functional, cell-based.
Experiment [5] deals with T4, fMet-Leu-Phe receptor (Homo sapiens) (UniProt P21462).
T4 sequence (whole entry): T1 sequence (P21462 whole entry)
Nature of the experiment: Agonist activity at FPR1 expressed in human HL60 cells assessed as induction of intracellular calcium flux by FLIPR3 calcium assay relative to N-formyl-methionyl-leucyl-phenylalanine. In kind it is functional, cell-based. As to conditions: HL-60.

Structures are written as SMILES.

Turning to `COc1cccc(Cc2cc(C)nn(CC(=O)c3ccc(Br)cc3)c2=O)c1`, the EC50 entry in experiment [1] (hl-60), in experiment [2] and in experiment [3] was “Not Active” each time.

As to `COc1cccc(Cc2cc(C)nn(CC(=O)Nc3ccc4c(c3)OCO4)c2=O)c1`, the concentration for a half-maximal effect (EC50) in experiment [4] was 3600 nM; in experiment [1] (read-out: EC50), 2300 nM; in experiment [2] it was “Not Active”; in experiment [3], “Not Active”. Moreover, the Activity in experiment [5] came out at 50%.
